According to ChEMBL document CHEMBL3297681, “Design, synthesis, and biological evaluations of tumor-targeting dual-warhead conjugates for a taxoid-camptothecin combination chemotherapy” (J Med Chem, 2014):

Legend:
MX1 [1] = experiment: Cytotoxicity against human MX1 cells overexpressing biotin receptor assessed as growth inhibition after 24 hrs by MTT assay; assay type: functional, cell-based
Outline: (§1)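 Conjugate was incubated with cells for 24 h at 37 °C, then removed by PBS washing. GSH-OEt (6 equiv to conjugate) in medium was added to release drug, followed by a further 48 h at 37 °C (72 h total). Read-out was MTT at 570 nm. IC50 came from a four-parameter logistic fit, in triplicate.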

L1210 [2] = experiment: Cytotoxicity against mouse L1210 cells overexpressing folate receptor assessed as growth inhibition after 72 hrs by MTT assay; assay type: functional, cell-based
Outline: (§2)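 Continuous 72 h exposure at 37 °C. Cells were seeded at 0.5–1.5 × 10^4 per well, and adherent lines were left to settle overnight before the medium was refreshed. DMSO was ≤1%. Read-out was MTT (0.5 mg/mL, 3 h), with formazan dissolved in 0.1 N HCl/2-propanol plus 10% Triton X-100 and absorbance read at 570 nm. IC50 came from a four-parameter logistic fit, in triplicate.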

MX1 [3] = experiment: Cytotoxicity against human MX1 cells overexpressing biotin receptor assessed as growth inhibition after 72 hrs by MTT assay; assay type: functional, cell-based; outline: as §2
[4] = Cytotoxicity against mouse ID8 cells overexpressing biotin receptor assessed as growth inhibition after 72 hrs by MTT assay; assay type: functional, cell-based; outline: as §2
MCF7 [5] = experiment: Cytotoxicity against human MCF7 cells overexpressing biotin receptor assessed as growth inhibition after 72 hrs by MTT assay; assay type: functional, cell-based; outline: as §2
[6] = Cytotoxicity against human WI38 cells overexpressing biotin receptor assessed as growth inhibition after 72 hrs by MTT assay; assay type: functional, cell-based; conditions: wi-38; outline: as §2
MCF7 [7] = experiment: Cytotoxicity against human MCF7 cells overexpressing biotin receptor assessed as growth inhibition after 24 hrs by MTT assay; assay type: functional, cell-based; outline: as §1
[8] = Cytotoxicity against mouse ID8 cells overexpressing biotin receptor assessed as growth inhibition after 24 hrs by MTT assay; assay type: functional, cell-based
L1210 [9] = experiment: Cytotoxicity against mouse L1210 cells overexpressing folate receptor assessed as growth inhibition after 24 hrs by MTT assay; assay type: functional, cell-based; outline: as §1
MCF7 [10] = experiment: Drug uptake in human MCF7 cells at 10 uM after 10 hrs by confocal fluorescence microscopy analysis; assay type: ADME, cell-based; conditions: mcf7, 10 h
Outline: (§3)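 Cells were incubated with 10 μM conjugate at 37 °C for 10 h, washed thoroughly, and resuspended in PBS. Internalization was imaged by confocal microscopy using camptothecin's intrinsic fluorescence.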

L1210 [11] = experiment: Cytotoxicity against mouse L1210 cells overexpressing biotin receptor assessed as growth inhibition after 72 hrs by MTT assay; conditions: L1210, 72 h
[12] = Drug uptake in mouse ID8 cells at 10 uM after 10 hrs by confocal fluorescence microscopy analysis; assay type: ADME, cell-based; conditions: id8, 10 h; outline: as §3
[13] = Cytotoxicity against human WI38 cells assessed as growth inhibition after 72 hrs by MTT assay; conditions: WI-38, 72 h
MCF7 [14] = experiment: Cytotoxicity against human MCF7 cells overexpressing biotin receptor assessed as growth inhibition at 1:1 compound to camptothecin ratio after 72 hrs by MTT assay in presence of camptothecin; assay type: functional, cell-based; conditions: MCF7, 72 h
Outline: (§4)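 Cells were exposed simultaneously to an equimolar taxoid/camptothecin mixture for 72 h at 37 °C. Viability was read by MTT (0.5 mg/mL, 3 h, absorbance 570 nm). IC50 came from a four-parameter logistic fit of viability against concentration, in triplicate.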

MX1 [15] = experiment: Cytotoxicity against human MX1 cells overexpressing biotin receptor assessed as growth inhibition pretreated for 24 hrs with camptothecin then incubated for 48 hrs by MTT assay in presence of camptothecin; assay type: functional, cell-based
Outline: (§5)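 Cells were seeded at 8000–10000 per well and preincubated 24 h. Camptothecin serial dilutions were given first for 24 h at 37 °C. An equimolar amount of taxoid was then added for a further 48 h at 37 °C. Viability was read by MTT at 570 nm, and IC50 came from a four-parameter logistic fit, in triplicate.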

MCF7 [16] = experiment: Cytotoxicity against human MCF7 cells overexpressing biotin receptor assessed as growth inhibition treated for 24 hrs then incubated 48 hrs with camptothecin by MTT assay in presence of camptothecin; assay type: functional, cell-based
Outline: (§6)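 Cells were seeded at 8000–10000 per well and preincubated 24 h. Taxoid was given first for 24 h at 37 °C. An equimolar amount of camptothecin was then added for another 48 h at 37 °C. Viability was read by MTT at 570 nm, and IC50 came from a four-parameter logistic fit, in triplicate.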

L1210 [17] = experiment: Cytotoxicity against mouse L1210 cells overexpressing folate receptor assessed as growth inhibition pretreated for 24 hrs with camptothecin then incubated for 48 hrs by MTT assay in presence of camptothecin; assay type: functional, cell-based; outline: as §5
[18] = Cytotoxicity against mouse ID8 cells overexpressing biotin receptor assessed as growth inhibition pretreated for 24 hrs with camptothecin then incubated for 48 hrs by MTT assay in presence of camptothecin; assay type: functional, cell-based; outline: as §5
MX1 [19] = experiment: Cytotoxicity against human MX1 cells overexpressing biotin receptor assessed as growth inhibition at 1:1 compound to camptothecin ratio after 72 hrs by MTT assay in presence of camptothecin; assay type: functional, cell-based; conditions: MX1, 72 h; outline: as §4
MCF7 [20] = experiment: Cytotoxicity against human MCF7 cells overexpressing biotin receptor assessed as growth inhibition pretreated for 24 hrs with camptothecin then incubated for 48 hrs by MTT assay in presence of camptothecin; assay type: functional, cell-based; outline: as §5
L1210 [21] = experiment: Cytotoxicity against mouse L1210 cells overexpressing folate receptor assessed as growth inhibition at 1:1 compound to camptothecin ratio after 72 hrs by MTT assay in presence of camptothecin; assay type: functional, cell-based; conditions: L1210, 72 h; outline: as §4
L1210 [22] = experiment: Cytotoxicity against mouse L1210 cells overexpressing folate receptor assessed as growth inhibition treated for 24 hrs then incubated 48 hrs with camptothecin by MTT assay in presence of camptothecin; assay type: functional, cell-based; outline: as §6
[23] = Cytotoxicity against mouse ID8 cells overexpressing biotin receptor assessed as growth inhibition treated for 24 hrs then incubated 48 hrs with camptothecin by MTT assay in presence of camptothecin; assay type: functional, cell-based; outline: as §6
MX1 [24] = experiment: Cytotoxicity against human MX1 cells overexpressing biotin receptor assessed as growth inhibition treated for 24 hrs then incubated 48 hrs with camptothecin by MTT assay in presence of camptothecin; assay type: functional, cell-based; outline: as §6
[25] = Cytotoxicity against mouse ID8 cells overexpressing biotin receptor assessed as growth inhibition at 1:1 compound to camptothecin ratio after 72 hrs by MTT assay in presence of camptothecin; assay type: functional, cell-based; conditions: ID8, 72 h; outline: as §4

`CC[C@@]1(OC(=O)Cc2ccccc2SSC(C)CCC(=O)NCCOCCOCCOCCn2cc(CNc3nc(NCCNC(=O)CCC(C)SSc4ccccc4CC(=O)Oc4ccccc4)nc(NCCOCCOCCOCCNC(=O)CCCC[C@@H]4SC[C@@H]5NC(=O)N[C@@H]54)n3)nn2)C(=O)OCc2c1cc1n(c2=O)Cc2cc3ccccc3nc2-1` (stereo not given in full) showed an IC50 (MX1 [1]; mx1) of over 5000 nM, an IC50 (L1210 [2]) of 319 nM and an IC50 (MX1 [3]; mx1) of over 5000 nM. For the same compound, the IC50 ([4]; id8) was over 5000 nM, the IC50 (MCF7 [5]; mcf7) was 1260 nM and the IC50 [6] was 1440 nM. It also gave an IC50 (MCF7 [7]; mcf7) of 538 nM, an IC50 ([8]; id8) of 2390 nM and an IC50 (L1210 [9]; l1210) of 177 nM.

In the case of `CC[C@@]1(OC(=O)CCC(=O)NCCOCCOCCOCCn2cc(CNc3nc(NCCNC(=O)CCC(C)SSc4ccccc4CC(=O)O[C@@H](C(=O)O[C@H]4C[C@@]5(O)[C@@H](OC(=O)c6ccccc6)[C@@H]6[C@]7(OC(C)=O)CCO[C@@H]7C[C@H](O)[C@@]6(C)C(=O)[C@H](OC(=O)C6CC6)C(=C4C)C5(C)C)[C@H](C=C(C)C)NC(=O)OC(C)(C)C)nc(NCCOCCOCCOCCNC(=O)CCCC[C@@H]4SC[C@@H]5NC(=O)N[C@@H]54)n3)nn2)C(=O)OCc2c1cc1n(c2=O)Cc2cc3ccccc3nc2-1` (stereo not given in full), the IC50 (MX1 [1]; mx1) is reported as 20.8 nM, the IC50 (L1210 [2]) is reported as 42.5 nM and the IC50 (MX1 [3]; mx1) is reported as 65.1 nM. It also gave an IC50 ([4]; id8) of 25.6 nM, an IC50 (MCF7 [5]; mcf7) of 21.1 nM and an IC50 [6] of 868 nM. It also gave an IC50 (MCF7 [7]; mcf7) of 9.4 nM, an IC50 ([8]; id8) of 10.3 nM and an IC50 (L1210 [9]; l1210) of 13.7 nM.

For `CC[C@@]1(OC(=O)Cc2ccccc2SSC(C)CCC(=O)NCCOCCOCCOCCn2cc(CNc3nc(NCCNC(=O)CCC(C)SSc4ccccc4CC(=O)O[C@@H](C(=O)O[C@H]4C[C@@]5(O)[C@@H](OC(=O)c6ccccc6)[C@@H]6[C@]7(OC(C)=O)CCO[C@@H]7C[C@H](O)[C@@]6(C)C(=O)[C@H](OC(=O)C6CC6)C(=C4C)C5(C)C)[C@H](C=C(C)C)NC(=O)OC(C)(C)C)nc(NCCOCCOCCOCCNC(=O)CCCC[C@@H]4SC[C@@H]5NC(=O)N[C@@H]54)n3)nn2)C(=O)OCc2c1cc1n(c2=O)Cc2cc3ccccc3nc2-1` (stereo not given in full), the Drug uptake (MCF7 [10]) was “Active”, the IC50 (L1210 [11]) was 39.1 nM and the IC50 (MX1 [1]; Homo sapiens, MX1, 24 h) was 9.8 nM. For the same compound, the IC50 (MX1 [3]; Homo sapiens, MX1, 72 h) was 51.7 nM, the IC50 ([4]; Mus musculus, ID8, 72 h) was 23.4 nM and the IC50 (MCF7 [5]; Homo sapiens, MCF7, 72 h) was 19 nM. For the same compound, the IC50 (MCF7 [7]; Homo sapiens, MCF7, 24 h) was 3.2 nM, the Drug uptake [12] was “Active” and the IC50 [13] was 742 nM. For the same compound, the IC50 ([8]; Mus musculus, ID8, 24 h) was 5.7 nM and the IC50 (L1210 [9]; Mus musculus, L1210, 24 h) was 7.4 nM.

`CC(=O)O[C@@]12CCO[C@@H]1C[C@H](O)[C@@]1(C)C(=O)[C@H](OC(=O)C3CC3)C3=C(C)[C@@H](OC(=O)[C@H](O)[C@H](C=C(C)C)NC(=O)OC(C)(C)C)C[C@@](O)([C@@H](OC(=O)c4ccccc4)[C@H]21)C3(C)C` showed an IC50 (MCF7 [14]) of 0.4 nM, an IC50 (MX1 [15]) of over 5 µM and an IC50 (L1210 [11]) of 2.14 nM. The IC50 (MCF7 [16]) was 0.33 nM, the IC50 (L1210 [17]) was 949 nM and the IC50 [18] was 110 nM. It also gave an IC50 (MX1 [3]; Homo sapiens, MX1, 72 h) of 2.01 nM, an IC50 (MX1 [19]) of 1.88 nM and an IC50 ([4]; Mus musculus, ID8, 72 h) of 1.11 nM. The IC50 (MCF7 [5]; Homo sapiens, MCF7, 72 h) was 0.44 nM, the IC50 (MCF7 [20]) was 79.2 nM and the IC50 (L1210 [21]) was 4.14 nM. It also gave an IC50 (L1210 [22]) of 3.51 nM, an IC50 [13] of 5.89 nM and an IC50 [23] of 0.96 nM. It also gave an IC50 (MX1 [24]) of 1.98 nM and an IC50 [25] of 1.02 nM.

`CC[C@@]1(O)C(=O)OCc2c1cc1n(c2=O)Cc2cc3ccccc3nc2-1` [CAMPTOTHECIN] showed an IC50 (L1210 [11]) of 510 nM, an IC50 (MX1 [3]; Homo sapiens, MX1, 72 h) of 1700 nM and an IC50 ([4]; Mus musculus, ID8, 72 h) of 474 nM. The IC50 (MCF7 [5]; Homo sapiens, MCF7, 72 h) was 65.1 nM and the IC50 [13] was 786 nM.

In the case of `CC(=O)O[C@@]12CCO[C@@H]1C[C@H](O)[C@@]1(C)C(=O)[C@H](OC(=O)C3CC3)C3=C(C)[C@@H](OC(=O)[C@H](OC(=O)Cc4ccccc4SSC(C)CCC(=O)NCCNc4nc(NCCOCCOCCOCCNC(=O)CCCC[C@@H]5SC[C@@H]6NC(=O)N[C@@H]65)nc(NCc5cn(CCOCCOCCOCCNC(=O)CCC(C)SSc6ccccc6CC(=O)Oc6ccccc6)nn5)n4)[C@H](C=C(C)C)NC(=O)OC(C)(C)C)C[C@@](O)([C@@H](OC(=O)c4ccccc4)[C@H]21)C3(C)C` (stereo not given in full), the IC50 (MX1 [1]; mx1) is reported as 23.6 nM, the IC50 (L1210 [2]) is reported as 50.9 nM and the IC50 (MX1 [3]; mx1) is reported as 66.9 nM. The IC50 ([4]; id8) was 26.7 nM, the IC50 (MCF7 [5]; mcf7) was 23.1 nM and the IC50 [6] was 941 nM. It also gave an IC50 (MCF7 [7]; mcf7) of 9.9 nM, an IC50 ([8]; id8) of 15.6 nM and an IC50 (L1210 [9]; l1210) of 14.4 nM.
